# What was measured:
# [1] = UV filtering activity of the compound assessed as maximum absorption wavelength; format: functional
# Method in brief: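 UV absorption spectrum recorded in methanol at 0.000034 (± 0.0000033) M; wavelength of maximum absorption taken, together with molar extinction coefficient.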
# [2] = Antioxidant activity assessed as DPPH free radical scavenging activity by measuring trolox equivalent by spectrophotometric analysis; format: functional
# Method in brief: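 Diluted compound solution (0.750 mL) added to 1.5 mL methanolic DPPH. Absorbance decrease read at 517 nm. Blank was DPPH plus methanol. Inhibition % = [(AB−As)/AB]×100. Trolox calibration curve used as standard.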
# [3] = Antioxidant activity assessed as ferric ion reducing activity by measuring trolox equivalents after 10 mins by FRAP assay; format: functional
# Method in brief: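 Reagent made fresh: 0.1 M acetate buffer pH 3.6, 10 mM TPTZ in 40 mM HCl and 20 mM FeCl3 at 10:1:1 (v/v/v). Diluted sample (0.1 mL) added to 1.9 mL reagent; solvent used for blank. Absorbance at 593 nm after 10 min, increase taken over blank. Expressed as Trolox activity from calibration curve.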
# [4] = Antioxidant activity assessed as AAPH-induced radical scavenging activity by measuring trolox equivalents for oxygen radical absorbance capacity measured at 5 mins intervals up to 30 mins by ORAC-FL assay; format: functional
# Method in brief: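 Fluorescein (85 nM) as target, AAPH as peroxyl radical generator, 0.2 mL final volume. Compounds dissolved in methanol and diluted in phosphate buffer pH 7.4. Fluorescence read at ex 485/em 538 nm, 37 °C, every 5 min up to 30 min after AAPH. Value from difference in areas under fluorescein decay curves, blank vs sample. Trolox calibration 40–240 µM; µmol TE per gram compound.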
# [5] = Antiproliferative activity against human Colo38 cells after 7 days by Coulter counter method; format: functional, cell-based; settings: 168 h
# Method in brief: (§1)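 RPMI 1640 with 10% FBS, penicillin, streptomycin and 2 mM glutamine, pH 7.2, 37 °C, 5% CO2. Stocks 20 mM in MeOH/DMSO 10%, diluted in MeOH, added at serial dilutions. Cells suspended in physiological solution and counted by Coulter counter. IC50 = 50% growth inhibition while untreated cells in log phase. Untreated cells as negative control on every plate.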
# [6] = test system: K562; experiment: Antiproliferative activity against human K562 cells after 7 days by Coulter counter method; format: functional, cell-based; settings: K562, 168 h; method in brief: as §1
# [7] = UV filtering activity of the compound assessed as UVA/UVB ratio; format: functional
# Method in brief: (§2)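 Spectra recorded on methanolic solutions at 0.000034 (± 0.0000033) M. Absorbance converted to transmittance by A(λ) = −Log[T(λ)], and SPF, UVA/UVB ratio, UVAPF and critical wavelength derived from the transmittance spectrum. Method adapted from the official in vitro SPF method; UVAPF per ISO-24443. PBSA served as reference.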
# [8] = UV filtering activity of the compound assessed as solar protection factor relative to control; format: functional; method in brief: as §2
# [9] = UV filtering activity of the compound assessed as wavelength at which the integral of the spectral absorbance curve reaches 90% of area under the curve from 290 to 400 nm; format: functional; method in brief: as §2
# [10] = UV filtering activity of the compound assessed as UVA protection factor value relative to control; format: functional; method in brief: as §2
# [11] = test system: K562; experiment: Induction of erythroid differentiation on human K562 cells after 5 days by benzidine staining-based assay; format: functional
# Method in brief: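 K562 cells treated in culture, then scored for erythroid differentiation by benzidine staining with 0.2% benzidine in 5 M glacial acetic acid and 10% H2O2. Assayed after 5, 6 and 7 days of treatment; value given as percentage of differentiated cells.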
Compound,Activity [1] [nm],Activity [2],Activity [3] [µmolequiv/g],Activity [4] [µmolequiv/g],IC50 [5] [µM],IC50 [6] [µM],Ratio [7],SPF [8],Activity [9] [nm],UVAPF [10],Activity [11] [%]
O=C(N/N=C/c1ccc(O)cc1)c1cc2ccccc2o1,328,45.8 µmolequiv/g,2290,26100,39.4,79.9,0.29,3.4,322,1.03,–
COc1cc(/C=N/NC(=O)c2cc3ccccc3o2)ccc1O,334,101 µmolequiv/g,3100,10900,49,5.6,2.33,3.36,371,5.57,5
O=C(N/N=C/c1c(O)ccc2ccccc12)c1cc2ccccc2o1,329,132 µmolequiv/g,132,–,3.01,4.5,0.39,8.82,359,2.85,–
O=C(N/N=C/c1ccc(O)cc1O)c1cc2ccccc2o1,343,149 µmolequiv/g,1210,9380,0.57,4.3,0.26,10.2,342,1.5,5
O=C(N/N=C/c1c(O)cc(O)cc1O)c1cc2ccccc2o1,345,1140 µmolequiv/g,4020,3560,24.4,64,1.32,1.99,366,2.02,–
O=S(=O)(O)c1ccc2[nH]c(-c3ccccc3)nc2c1,302,–,–,–,–,–,1.27,1.68,394,5.1,–
CCN(CC)c1ccc(/C=N/NC(=O)c2cc3ccccc3o2)c(O)c1,381,1010 µmolequiv/g,4150,22100,0.44,0.52,1.29,2.59,387,3.6,–
O=C(N/N=C/c1cc(Cl)ccc1O)c1cc2ccccc2o1,310,Below limit of detection,46.3,–,2.02,3.7,1.14,5.78,357,2.89,–
O=C(N/N=C/c1ccc(O)c(O)c1O)c1cc2ccccc2o1,336,9210 µmolequiv/g,13200,5260,6.48,6,0.85,7.58,353,2.45,–
O=C(N/N=C/c1cccc(O)c1)c1cc2ccccc2o1,314,76.7 µmolequiv/g,1670,6790,6.2,52.4,0.85,7.58,353,2.45,–
O=C(N/N=C/c1cc(O)ccc1O)c1cc2ccccc2o1,306,6200 µmolequiv/g,6970,19000,6.26,36.8,1.33,2.18,366,2.38,–

# — ChEMBL document CHEMBL4152329, “Benzofuran hydrazones as potential scaffold in the development of multifunctional drugs: Synthesis and evaluation of antioxidant, photoprotective and antiproliferative activity” (Eur J Med Chem, 2018)
